Data from ChEMBL document CHEMBL4480459, “Acylated Lignans Isolated from Brachanthemum gobicum and Their Trypanocidal Activity” (J Nat Prod, 2019).

Tested on: Trypanosoma congolense
Test: Trypanocidal activity against bloodstream form of Trypanosoma congolense IL3000 after 72 hrs by CellTiter-Glo reagent-based luminescence assay
Type: functional, organism-based
Settings: IL3000, 72 h
Method in brief: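 BSF parasites maintained daily in HMI-9 medium. Compounds serially diluted 5-fold in HMI-9 from 25 μg/mL to 1.6 ng/mL and incubated with trypanosomes for 72 h. Viability read by luminescence after CellTiter-Glo addition; IC50 calculated from the dilution series. Pentamidine as positive control.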

| Structure (SMILES) | IC50 [µM] |
| --- | --- |
| COc1cc(/C=C/C(=O)O)ccc1O [FERULATE] | > 25 |
| COc1cc(C(=O)[C@H](O)COC(=O)CC(C)C)ccc1O | > 25 |
| COc1cc([C@@H]2Oc3c(OC)cc(/C=C/C=O)cc3[C@H]2COC(C)=O)ccc1O | 7.6 |
| COc1cc([C@@H](OC)[C@H](O)COC(=O)CC(C)C)ccc1O | > 25 |
| COc1cc(C(=O)[C@@H](COC(=O)CC(C)C)c2cc(C=O)cc(OC)c2O)ccc1O | > 25 |
| COc1cc([C@@H]2Oc3c(OC)cc(C=O)cc3[C@H]2COC(=O)CC(C)C)ccc1O | 19.9 |
| COc1cc(C=O)ccc1O [VANILLIN] | > 25 |
| COc1cc([C@@H]2Oc3c(OC)cc(/C=C/COC(=O)CC(C)C)cc3[C@H]2COC(=O)CC(C)C)ccc1O | 13.4 |
| COc1cc([C@@H]2Oc3c(OC)cc(/C=C/C=O)cc3[C@H]2COC(=O)CC(C)C)ccc1O | 2.4 |
| COc1cc(/C=C/COC(=O)CC(C)C)ccc1O | > 25 |
| COc1cc([C@@H](O)[C@@H](COC(=O)CC(C)C)Oc2ccc(/C=C/COC(=O)CC(C)C)cc2OC)ccc1O | 17.4 |
| COc1cc([C@@H]2Oc3c(OC)cc(/C=C/COC(C)=O)cc3[C@H]2COC(C)=O)ccc1O | 16.2 |
| COc1cc([C@@H]2Oc3c(OC)cc(C(=O)O)cc3[C@H]2COC(=O)CC(C)C)ccc1O | > 25 |
| C=C(C=O)[C@H](COC(=O)CC(C)C)C(c1ccc(O)c(OC)c1)c1ccc(O)c(OC)c1 | 2.8 |
| COc1cc(C(=O)[C@@H](COC(=O)CC(C)C)Oc2ccc(/C=C/COC(=O)CC(C)C)cc2OC)ccc1O | 9.6 |
| COc1cc([C@@H](O)[C@H](O)COC(=O)CC(C)C)ccc1O | > 25 |
| COc1cc(/C=C/C=O)ccc1O [CONIFERYL ALDEHYDE] | > 25 |
